Calls of active or inactive are those of the source.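 Rule for the calls, unless noted: active = viability at or below 10% of carrier control in both of two separate runs; inconclusive = viability at or below 10% in only one of the two runs; inactive = the rest.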
Key:
[1] = target: Pantothenate synthetase (Mycobacterium tuberculosis (strain ATCC 25618 / H37Rv)) (UniProt P9WIL5); experiment: Recombinant Mtb pantothenate synthetase (PanC) inhibitors, coupled enzyme, confirmatory (AID 375; call rule not given here;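 note: 0% = full reaction with vehicle and 100% = no enzyme background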); settings: coupled enzyme assay; at 10 µM, stronger effect = higher value
Sequence of Pantothenate synthetase (Mycobacterium tuberculosis (strain ATCC 25618 / H37Rv)) (P9WIL5 whole entry, looked up): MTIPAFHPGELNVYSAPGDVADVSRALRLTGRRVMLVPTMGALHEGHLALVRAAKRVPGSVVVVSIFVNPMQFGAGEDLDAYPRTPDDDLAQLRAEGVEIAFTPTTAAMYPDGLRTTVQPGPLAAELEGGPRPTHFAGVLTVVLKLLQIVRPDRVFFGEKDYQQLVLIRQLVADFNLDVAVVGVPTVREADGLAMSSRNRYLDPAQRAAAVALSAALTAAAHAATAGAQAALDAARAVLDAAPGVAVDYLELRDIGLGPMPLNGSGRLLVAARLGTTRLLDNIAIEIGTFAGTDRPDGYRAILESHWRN

[2] = reducers of endogenous Her2 protein level, primary screen, SKBR3 breast tumor cells, AlphaScreen, ATP viability (AID 461;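 active = Her2 level under about 52% in both replicate screens, with viability over 70% of control, limit read from the data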;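 for Her2 level: lower value means less Her2 protein in the cells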;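 for viability: percent of carrier control wells set as 100% viability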); settings: 18-24 h, measured here: SKBR3 viability, ATP luminescence, at 10 µM
[3] = target: Receptor tyrosine-protein kinase erbB-2 (Homo sapiens) (UniProt P04626); experiment: as above; settings: 18-24 h, at 10 µM, stronger effect = lower value
Sequence of Receptor tyrosine-protein kinase erbB-2 (Homo sapiens) (P04626 whole entry, looked up): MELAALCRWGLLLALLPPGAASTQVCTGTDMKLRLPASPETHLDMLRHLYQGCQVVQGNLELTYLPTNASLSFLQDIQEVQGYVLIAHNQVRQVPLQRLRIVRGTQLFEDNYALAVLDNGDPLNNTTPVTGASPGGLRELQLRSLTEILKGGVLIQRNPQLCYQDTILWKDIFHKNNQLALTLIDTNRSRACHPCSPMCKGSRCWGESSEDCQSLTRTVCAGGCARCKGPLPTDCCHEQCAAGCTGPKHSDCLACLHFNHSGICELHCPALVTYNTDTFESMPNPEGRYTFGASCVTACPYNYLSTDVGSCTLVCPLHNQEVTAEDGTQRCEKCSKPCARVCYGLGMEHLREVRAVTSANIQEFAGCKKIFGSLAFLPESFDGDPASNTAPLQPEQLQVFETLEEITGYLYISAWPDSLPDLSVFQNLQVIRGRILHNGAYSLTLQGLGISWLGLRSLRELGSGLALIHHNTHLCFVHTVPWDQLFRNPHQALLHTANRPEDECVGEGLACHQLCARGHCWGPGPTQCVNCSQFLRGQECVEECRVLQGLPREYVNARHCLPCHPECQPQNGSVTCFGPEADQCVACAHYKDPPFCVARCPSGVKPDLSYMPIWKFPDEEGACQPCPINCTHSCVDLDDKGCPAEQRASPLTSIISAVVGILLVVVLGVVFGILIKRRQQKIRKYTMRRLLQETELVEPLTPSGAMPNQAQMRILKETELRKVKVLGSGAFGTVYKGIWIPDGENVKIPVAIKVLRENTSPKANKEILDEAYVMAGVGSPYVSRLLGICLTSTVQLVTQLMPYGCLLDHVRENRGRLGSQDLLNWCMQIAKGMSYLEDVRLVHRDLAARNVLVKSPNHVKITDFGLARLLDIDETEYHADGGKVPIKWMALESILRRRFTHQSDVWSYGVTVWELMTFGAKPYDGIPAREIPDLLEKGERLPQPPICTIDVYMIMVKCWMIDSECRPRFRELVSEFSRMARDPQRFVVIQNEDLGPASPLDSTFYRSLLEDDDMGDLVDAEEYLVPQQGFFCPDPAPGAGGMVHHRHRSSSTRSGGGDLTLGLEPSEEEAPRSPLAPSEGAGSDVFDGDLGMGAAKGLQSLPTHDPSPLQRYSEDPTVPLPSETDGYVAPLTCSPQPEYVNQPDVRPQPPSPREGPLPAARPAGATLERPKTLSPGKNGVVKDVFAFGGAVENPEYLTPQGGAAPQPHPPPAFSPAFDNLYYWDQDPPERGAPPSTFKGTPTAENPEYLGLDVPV

[4] = SK-BR-3 cell growth inhibitors, pilot screen, 24 h, human (AID 572); settings: SK-BR-3 viability, CellTiter-Glo luminescence, at 10 µM, stronger effect = lower value;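 note: compound exposure lasted between 18 and 24 h rather than exactly 24 h; 100% = carrier-treated control wells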
[5] = HUVEC growth inhibition – cell-based, human, primary screen (AID 575;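 active = viability at or below 30% in both replicate assays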;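 note: 100% = median of untreated cell wells with 0.1% DMSO on each plate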); settings: HUVEC proliferation, CellTiter-Glo luminescence, 72 h; at 10 µM; stronger effect = lower value
Summary of the method: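 System – primary HUVEC, no more than 12 passages · Medium – Low-serum (2% FBS) EBM, supplemented · Times – 72 h exposure, 37 °C, 5% CO2, 30 min RT equilibration · Measured by – luminescent ATP assay · Read-out – % viability relative to median vehicle-well signal on each plate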

[6] = growth inhibitors of H69AR lung tumor, primary screen, human, duplicate replicates (AID 580;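 active = viability at or under a set limit in both replicates, limit being median viability minus 3 SD, cut at about 48% in these data, passing the limit was not always enough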;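 note: 100% = mean luminescence of untreated wells and 0% = no signal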); settings: H69AR lung tumor cells viability, ATP luminescence, 72 h; at 10 µM; stronger effect = lower value
[7] = reversal of MRP1-mediated doxorubicin resistance, pilot screen, H69AR cells, doxorubicin co-treatment (AID 601;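 active = viability loss from added drug above about 55%, and viability with drug at most 40%, in both replicates, limit read from the data, passing the limit was not always enough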); settings: CellTiter-Glo, 72 h, at 10 µM; for differential viability (reversal): stronger effect = higher value
[8] = 384-well plate pilot, post-Golgi transport modulator project, inhibition of yeast transport mutant growth (AID 636; in the data active = inhibition above about 31%); settings: absorbance 615 nm, about 18 h, stronger effect = higher value
[9] = growth suppression of yeast trafficking mutant, preliminary HTS, modulators of trafficking downstream of Golgi apparatus project, 1536-format plate, OD 615 nm (AID 637; in the data active = inhibition above about 30%); settings: yeast transport mutant growth, absorbance 615 nm, 18 h; stronger effect = higher value
[10] = H69AR cells + 2 uM doxorubicin, measured here: viability with 2 uM doxorubicin, stronger effect = lower value
[11] = H69AR cells, compound alone cytotoxicity

SMILES	inhibition [1]	viability [2] [%]	Her2 level [3]	viability [4]	viability [5]	viability [6]	differential viability (reversal) ([7]; H69AR cells + 2 uM doxorubicin)	viability [7, 10] [%]	viability [7, 11] [%]	inhibition [8]	inhibition [9]
Cn1c(O)c(C=NCc2ccco2)c(=O)n(C)c1=O	0% (inactive)	106	96% (inactive)	106% (inactive)	96.8% (inactive)	95.1% (inactive)	5% (inactive)	90.1	95.1	-4.53% (inactive)	14.7% (inactive)
COc1ccc(C2NCc3ccc4c(c3-n3cccc32)OCO4)cc1O (centres undefined)	0% (inactive)	110	73% (inactive)	110% (inactive)	40.7% (inactive)	25.5% (active)	-41.5% (inactive)	67	25.5	-5.79% (inactive)	-5.56% (inactive)
O=C(C1CCCN(S(=O)(=O)c2cccc3nsnc23)C1)N1CCC2(CC1)OCCO2 (centres undefined)	0% (inactive)	97	100% (inactive)	97% (inactive)	100% (inactive)	81.6% (inactive)	-16.9% (inactive)	98.5	81.6	-5% (inactive)	1.33% (inactive)
CC1=C(C(=O)OC(C)C)[C@]2(C(=O)N(CC(N)=O)c3ccccc32)C(C#N)=C(N)O1	3% (inactive)	92	85.5% (inactive)	92% (inactive)	110% (inactive)	113% (inactive)	15.5% (inactive)	97.5	113	-6.8% (inactive)	19.5% (inactive)
CSc1ccc(C(=O)C(C)(C)N2CCOCC2)cc1	0% (inactive)	106	107% (inactive)	106% (inactive)	112% (inactive)	105% (inactive)	18.2% (inactive)	87.2	105	-2.76% (inactive)	6.56% (inactive)
CC1CCC(C(=O)NC(C(=O)N2CCC3(CC2)OCCO3)C(C)C)CC1 (centres undefined)	3% (inactive)	96.5	98.5% (inactive)	96.5% (inactive)	114% (inactive)	99.5% (inactive)	8.49% (inactive)	91	99.5	-6.36% (inactive)	-5.25% (inactive)
O=c1[nH]c(=O)n(-c2ccc(F)cc2)c(O)c1C=Nc1ccccc1N1CCCC1	8% (inactive)	97.5	105% (inactive)	97.5% (inactive)	73.9% (inactive)	61.3% (inactive)	-6.94% (inactive)	68.2	61.3	-3.55% (inactive)	3% (inactive)
Cc1ccc(C)c(NC2=NCCCS2)c1	0% (inactive)	108	89.5% (inactive)	108% (inactive)	91.9% (inactive)	104% (inactive)	11.3% (inactive)	92.9	104	-8.08% (inactive)	-1.59% (inactive)
CC(C)CC12CN3CCN(CC(C3)/C1=N/O)C2	0% (inactive)	107	101% (inactive)	107% (inactive)	108% (inactive)	96.4% (inactive)	8.57% (inactive)	87.8	96.4	-5.54% (inactive)	-0.98% (inactive)
CCOc1cc2[nH]c(=S)n(CCCC(=O)N3CCC4(CC3)OCCO4)c(=O)c2cc1OCC	0% (inactive)	88.5	85.5% (inactive)	88.5% (inactive)	78.2% (inactive)	89.2% (inactive)	-4% (inactive)	93.2	89.2	-4.59% (inactive)	-4.75% (inactive)
COc1ccc(N2CCN(CCCN)CC2)cc1	0% (inactive)	94.5	88% (inactive)	94.5% (inactive)	72.6% (inactive)	81.5% (inactive)	3.81% (inactive)	77.7	81.5	-0.91% (inactive)	-1.27% (inactive)
CCn1nc(-c2ccccc2)nc2c(=O)n(C)c(=O)nc1-2	0% (inactive)	106	93% (inactive)	106% (inactive)	2.75% (active)	1.38% (active)	0.5% (inactive)	0.875	1.38	98.4% (active)	100% (active)
COc1ccc(S(=O)(=O)NC(CC(=O)N2CCC3(CC2)OCCO3)c2ccco2)cc1 (centres undefined)	0% (inactive)	134	106% (inactive)	134% (inactive)	101% (inactive)	93.9% (inactive)	5.91% (inactive)	88	93.9	-8.77% (inactive)	-0.48% (inactive)
Cc1ccc(S(=O)(=O)Cc2ccc(C(=O)N3CCC4(CC3)OCCO4)o2)cc1	0% (inactive)	75	104% (inactive)	75% (inactive)	103% (inactive)	90.6% (inactive)	-3.13% (inactive)	93.7	90.6	7.37% (inactive)	-5.64% (inactive)

From PubChem BioAssay
